From ChEMBL document CHEMBL4342496, “Design, Synthesis, Dynamic Docking, Biochemical Characterization, and in Vivo Pharmacokinetics Studies of Novel Topoisomerase II Poisons with Promising Antiproliferative Activity” (J Med Chem, 2020)
Active and inactive are the calls of the source. No cut-off for these calls is given here.

Tests used:
[1] = Kinetic solubility in neutral buffer; type: physicochemical
Procedure, shortened: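 Kinetic solubility measured in aqueous buffer at pH 7.4.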

[2] = molecular target: T1, DNA topoisomerase 2-alpha (Homo sapiens, UniProt P11388); assay: Poison activity at human topo2alpha assessed as induction of accumulation of topo-2/DNA cleavage complex formation at 200 uM using […] plasmid incubated for 6 mins by SYBR safe DNA stain based cleavage complex formation assay
Procedure, shortened: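 Test compound at 200 μM was incubated with 1 U topoisomerase II and 500 ng […] plasmid for 6 min at 37 °C, with 1% DMSO final; vehicle and no-enzyme lanes served as controls. Products were run on a 1% agarose gel with SYBR Safe stain. The band intensity of linear DNA (form III) was quantified and normalized.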

[3] = Half life in mouse plasma; type: ADME, cell-free
[4] = Half life in mouse liver microsomes; type: ADME, Microsome
[5] = molecular target: T1, DNA topoisomerase 2-alpha; assay: Inhibition of human topo2alpha by plasmid relaxation assay
[6] = Plasma concentration in mouse at 10 mg/kg, po after 1 hr; type: ADME, organism-based
Procedure, shortened: (§1)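 Mice dosed orally at 10 mg/kg, with n = 3 animals per time point. Plasma concentration was followed over time, with sampling to at least 6 h.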

[7] = Plasma concentration in mouse at 10 mg/kg, po after 6 hrs; type: ADME, organism-based; procedure, shortened: as §1

T1 sequence (P11388 whole entry): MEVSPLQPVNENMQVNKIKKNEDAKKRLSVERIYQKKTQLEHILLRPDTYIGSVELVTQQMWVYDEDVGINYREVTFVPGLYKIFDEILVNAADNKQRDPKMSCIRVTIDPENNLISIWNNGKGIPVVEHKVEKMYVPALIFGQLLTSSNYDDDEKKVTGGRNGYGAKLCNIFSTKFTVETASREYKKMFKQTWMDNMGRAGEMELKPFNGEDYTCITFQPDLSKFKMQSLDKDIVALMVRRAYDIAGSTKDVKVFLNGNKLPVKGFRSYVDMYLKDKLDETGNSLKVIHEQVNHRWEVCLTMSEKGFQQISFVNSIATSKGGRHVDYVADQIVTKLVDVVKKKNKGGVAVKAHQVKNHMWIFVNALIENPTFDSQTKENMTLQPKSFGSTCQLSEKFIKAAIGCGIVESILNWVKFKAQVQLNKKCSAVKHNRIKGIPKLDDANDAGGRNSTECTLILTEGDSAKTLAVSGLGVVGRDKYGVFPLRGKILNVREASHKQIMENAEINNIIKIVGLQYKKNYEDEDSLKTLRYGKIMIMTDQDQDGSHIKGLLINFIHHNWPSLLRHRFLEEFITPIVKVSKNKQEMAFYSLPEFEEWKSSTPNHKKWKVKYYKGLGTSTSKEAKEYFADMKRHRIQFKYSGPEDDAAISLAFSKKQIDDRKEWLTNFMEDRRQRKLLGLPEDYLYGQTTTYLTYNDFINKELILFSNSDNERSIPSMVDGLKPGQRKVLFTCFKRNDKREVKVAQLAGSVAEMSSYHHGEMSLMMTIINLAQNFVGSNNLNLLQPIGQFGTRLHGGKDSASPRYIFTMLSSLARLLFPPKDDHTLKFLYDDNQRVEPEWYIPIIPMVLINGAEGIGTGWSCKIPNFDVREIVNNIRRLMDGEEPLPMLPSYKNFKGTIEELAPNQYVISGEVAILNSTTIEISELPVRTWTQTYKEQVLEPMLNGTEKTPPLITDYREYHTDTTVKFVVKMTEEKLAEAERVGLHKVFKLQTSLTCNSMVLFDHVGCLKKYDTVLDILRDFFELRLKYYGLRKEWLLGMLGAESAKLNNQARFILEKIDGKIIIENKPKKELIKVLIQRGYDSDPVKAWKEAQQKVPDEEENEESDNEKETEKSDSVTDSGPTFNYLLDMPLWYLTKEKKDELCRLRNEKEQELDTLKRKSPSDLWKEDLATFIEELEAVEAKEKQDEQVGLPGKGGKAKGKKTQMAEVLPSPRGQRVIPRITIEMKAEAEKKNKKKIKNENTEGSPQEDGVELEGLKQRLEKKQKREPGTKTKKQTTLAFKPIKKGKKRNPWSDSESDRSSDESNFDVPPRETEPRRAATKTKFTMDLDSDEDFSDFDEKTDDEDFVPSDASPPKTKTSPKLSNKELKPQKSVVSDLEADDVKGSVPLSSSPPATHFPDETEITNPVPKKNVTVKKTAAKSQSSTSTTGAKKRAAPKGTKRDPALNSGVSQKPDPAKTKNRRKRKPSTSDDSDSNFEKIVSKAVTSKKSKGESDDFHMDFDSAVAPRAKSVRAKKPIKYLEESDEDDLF

With `O=C(Nc1cccc(OC(F)F)c1)c1c(O)n(-c2ccccc2)c(=S)n(-c2ccccc2)c1=O` the Kinetic_solubility [1] was 208 µM, the Activity [2] was “Active” and the half-life [3] was > 2 h. For the same compound, the half-life [4] was > 1 h.

`O=C1NC(=S)NC(=O)C1C(=O)Nc1ccccc1` [MERBARONE] gave an IC50 [5] of 40 µM.

In the case of `CC(F)(F)c1cccc(NC(=O)c2c(O)n(-c3ccccc3)c(=S)n(-c3ccccc3)c2=O)c1`, the half-life [3] is reported as > 2 h and the half-life [4] is reported as > 1 h.

In the case of `O=C(Nc1cccc(C(F)F)c1)c1c(O)n(-c2ccccc2)c(=S)n(-c2ccccc2)c1=O`, the Kinetic_solubility [1] is reported as 238 µM, the Activity [2] is reported as “Active” and the half-life [3] is reported as > 2 h. The half-life [4] was > 1 h.

With `O=C(Nc1cccc(OC(F)(F)F)c1)c1c(O)n(-c2ccccc2)c(=S)n(-c2ccccc2)c1=O` the Kinetic_solubility [1] was 224 µM, the Activity [2] was “Active” and the half-life [3] was > 2 h. The half-life [4] was > 1 h, the concentration at 1 h [6] was 0.4 µg/mL and the concentration at 6 h [7] was 0.4 µg/mL.

With `CC(C)Oc1cccc(NC(=O)c2c(O)n(-c3ccccc3)c(=S)n(-c3ccccc3)c2=O)c1` the half-life [3] was > 2 h and the half-life [4] was > 1 h.

For `COc1cccc(CCNC(=O)c2c(O)n(-c3ccccc3)c(=S)n(-c3ccccc3)c2=O)c1`, the half-life [3] was > 2 h and the half-life [4] was > 1 h.
